The test system of test [1] is Escherichia coli. The experiment in a line: Antibacterial activity against Escherichia coli ATCC 25922 by agar diffusion assay. The class given is functional. A general note: A growth-free zone around the sample is the usual read-out of agar diffusion tests.
Test [2] has as its system Escherichia coli. The experiment in a line: Antibacterial activity against Escherichia coli ATCC 25922 incubated for 18 hrs by dilution antimicrobial susceptibility test. The class given is functional. To be noted: ATCC 25922, 18 h. Summed up:
(§1)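 Broth dilution susceptibility method for aerobic bacteria in 96-well plates. Compounds dissolved in DMSO and serially diluted to 10 concentrations (0.5–256 μg/mL). Geneticin served as positive control for E. coli and vancomycin for MSSA. Tested in duplicate, with eight untreated media controls per plate. Incubated 18 h at 33 °C. MIC taken as lowest concentration preventing visible growth.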

For test [3], the system named is Staphylococcus aureus. The experiment in a line: Antibacterial activity against methicillin-sensitive Staphylococcus aureus ATCC 25913 by agar diffusion assay. The class given is functional.
In test [4] the test system is Staphylococcus aureus. The experiment in a line: Antibacterial activity against methicillin-sensitive Staphylococcus aureus ATCC 25913 incubated for 18 hrs by dilution antimicrobial susceptibility test. The class given is functional. To be noted: ATCC 25913, 18 h. The procedure, abridged: as §1
Test [5] has as its system Staphylococcus aureus. The experiment in a line: Antibacterial activity against methicillin-resistant Staphylococcus aureus ATCC 33591 by agar diffusion assay. The class given is functional, organism-based.

The text below walks through data of ChEMBL document CHEMBL4339237, “Bulbiferates A and B: Antibacterial Acetamidohydroxybenzoates from a Marine Proteobacterium, Microbulbifer sp” (2019).

In brackets after ≈: the same amount, converted by molar mass. Activity calls are given as the source filed them.

Broadly, the MIC is the smallest concentration in the dilution series that meets the test's criterion for growth inhibition. A high value points to weaker potency. Regarding `CCCCCCCCOC(=O)c1ccc(O)c(NC(C)=O)c1`, the “diameter of the inhibition zone (DIZ)” value in the test on Escherichia coli [1] is “inactive”. Besides, the MIC with Escherichia coli [2] and in the test with Staphylococcus aureus [4] was above 200 mg/L in each case. Moreover, the “diameter of the inhibition zone (DIZ)” value in the test on Staphylococcus aureus [3] is 5 mm.
With `CN[C@@H]1[C@@H](O)[C@@H](O[C@@H]2[C@@H](O)[C@H](O[C@H]3O[C@H]([C@H](C)O)[C@@H](O)[C@H](O)[C@H]3N)[C@@H](N)C[C@H]2N)OC[C@]1(C)O`, in the test with Escherichia coli [2], the MIC worked out at 0.25 mg/L (≈ 0.503 µM).
For `CCCCCCCCCCCOC(=O)c1ccc(O)c(NC(C)=O)c1`, the “diameter of the inhibition zone (DIZ)” value with Escherichia coli [1] and with Staphylococcus aureus [3] was 5 mm in each case. Besides, the minimal inhibitory concentration (MIC) in the test with Escherichia coli [2] and in the test on Staphylococcus aureus [4] was above 200 mg/L each time. Moreover, in the test on Staphylococcus aureus [5], the result was inactive.
As for `COC(=O)c1ccc(O)c(NC(C)=O)c1`, the “diameter of the inhibition zone (DIZ)” value in the test with Escherichia coli [1] was “inactive”. The MIC against Escherichia coli [2] and with Staphylococcus aureus [4] was above 200 mg/L in each case. Further, the “diameter of the inhibition zone (DIZ)” value with Staphylococcus aureus [3] is given as 7 mm.
Consider `CCCCCCCCCCCCCCOC(=O)c1ccc(O)c(NC(C)=O)c1`, for which the MIC with Escherichia coli [2] and in the test with Staphylococcus aureus [4] was above 200 mg/L in each case.
Regarding `CCCCCCCCCCOC(=O)c1ccc(O)c(NC(C)=O)c1`, the “diameter of the inhibition zone (DIZ)” value is recorded as 6 mm in the test with Escherichia coli [1] and 10 mm with Staphylococcus aureus [3]. The MIC with Escherichia coli [2] and with Staphylococcus aureus [4] was above 200 mg/L in each case. Also, the result in the test with Staphylococcus aureus [5] was inactive.
